Assay results as given in the EternaBench riboswitch data.

Test system: MS2 coat protein
Assay: apparent Kd, MS2 coat protein; higher = weaker binding; RNA-MaP array
Summary of the method: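 Apparent Kd was taken as the median of binding curves fitted cluster by cluster. The designed RNAs were made by transcription of sequenced DNA templates on an Illumina sequencing chip and exposed to fluorescently labeled MS2 coat protein (1.5 nM to 3 μM) at room temperature, with or without input ligand, for 0.8–1.5 h at the lowest and 10–20 min at the highest concentrations. Any design measured on fewer than 10 clusters was left out.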

[1] = designed as: OFF switch for flavin mononucleotide, no ligand
[2] = ligand present: flavin mononucleotide, designed as: OFF switch for flavin mononucleotide
[3] = designed as: ON switch for flavin mononucleotide, no ligand
[4] = ligand present: flavin mononucleotide, designed as: ON switch for flavin mononucleotide
[5] = designed as: OFF switch for tryptophan, no ligand
[6] = ligand present: tryptophan, designed as: OFF switch for tryptophan
[7] = designed as: OFF switch for theophylline, no ligand
[8] = ligand present: theophylline, designed as: OFF switch for theophylline

Sequence	apparent Kd [1]	apparent Kd [2]	apparent Kd [3]	apparent Kd [4]	other results
UCCAUGUUAGGAUAUCGGCCACCUUCGACAAAAGUGUACUGCGAGAAGGAACAUGAGGAUCACCCAUGUCUGGG	416 nM	104 nM			
UCGAGUAAGGAGAAGGACUAAUGGACUCACAAAGUAGGAUAUCCUGAACAUGAGGAUCACCCAUGUUGAUGUAACAUGUACUGG			118 nM	80.1 nM	
UCGAUCAUGUAGAAGGCAUCAGAAACUGGGUGAUGAGGAUAUACGUUAAGACAUGAGGAUCACCCAUGUAAGCAUUGCAAACAC			116 nM	86.2 nM	
UCUAAAAUCGGAGGAUAUUACGAAGACAUGAGGAUCACCCAUGUAGUGGAACACAUAAGUCGCUCUAAGAAGGCCGCAAUUGAC	29.5 nM	34.6 nM			
UCUUUCUUUAAAGAACACAUGAGGAUCACCCAUGUUCAAGGGCAGGAUAUGAGUAUCUGUUCGGAUCAGAAGGGCCCAACAGGU			36 nM	29.5 nM	
UGAAAACCGUCAUAAACAAACAUGAGGAUCACCCAUGUAGCUAAGGAUAUUGACAAACAAAGACUCAAGAAGGUAGAACCUACA	7.99 nM	7.26 nM			
UGCCUAAAGUCGGCCGCCACUGAUGGUAUCCUCUCCUCGAGGUCACACAUGAGGAUCACCCAUGUCAGGACCGGGACUAGUGAGA					apparent Kd [5]: 7.89 nM; apparent Kd [6]: 10.4 nM
UGCGGACAUGAGGAUCACCCAUGUGCGGAUACCAGCAGCCGGCUCUGCCCUUGGCAGCCGCUACCCUUGCACGUUUAACGAUCCA					apparent Kd (designed as: ON switch for theophylline, no ligand): 37.8 nM; apparent Kd (ligand present: theophylline, designed as: ON switch for theophylline): 36.7 nM
UGGUUUGUCCAUACAUGAGGAUCACCCAUGUAACACUGGCCCAGAAGGCGAAAAUGGCAGCCAGUCGAGGAUAUGGGCUGUAUG			59.7 nM	26.6 nM	
UGUAUAGCGGCAGGAUAUGAGAGUGUAGGUGCUUCAGAAGGGCCAUGUGACGCUUUAAAUGGGACACAUGAGGAUCACCCAUGU	18 nM	13.5 nM			
UGUCGCAGGUUAGAUACCAGCGAGGCGCGGGUAAAUGUUCACAUGAGGAUCACCCAUGUUCGCCCUUGGCAGCUAGUAGGCAUAA					apparent Kd [7]: 24.2 nM; apparent Kd [8]: 100 nM
UUAGCACAUGAGGAUCACCCAUGUCAGGAUAUACGGAAUGUCCUCUACAGGGCGCGCUGUAGAAGGGACCGGGC	9.53 nM	9.76 nM			
UUAUAGGAAGGAUAUACAUGAGGAUCACCCAUGUUCAAACCAACGCACUAUCAUAAAUGUAGAAGGACCAACCC	11.9 nM	10.1 nM			
UUAUAUCUUUAGGAUAUGCUGUGUCGGCAACUAGCAGAAGGAAAGACAUGAGGAUCACCCAUGUUGGUGCGUUC	58.8 nM	249 nM			
UUCAUUUAGGAGGAUAUUUAGGCAUGAGGGCUAAAAGAAGGCCUAACAUGAGGAUCACCCAUGUUUGGACUAGA	5.51 nM	7.4 nM			
UUCGUCGGACACACACAUGAGGAUCACCCAUGUAUCUCAAUCAGAAGGGUAUCACCGGAUAGGGUACAGGAUAUGACUACUAUA			43 nM	22.3 nM	
UUGAUCUCGUAGAAGGGAGAGAUUGAGGGCUUCUCAGGAUAUACGAAUCCUCUGUGGCUAUGUUACAUGAGGAUCACCCAUGUC	791 nM	355 nM			
UUGCAGGCAGGAUAUACGGUAUAUAACAUGAGGAUCACCCAUGUUCUUCACGAUCCCUGCGUAGAAGGGCCACAUU	4.96 nM	5.25 nM			
UUGCUCCAUCAGAAGGUCUACGCACAUGAGGAUCACCCAUGUUCUGGAAUCAUCUUGUGUGCCAAGAAGGAUAUGACUUCAAGU	545 nM	363 nM			
UUGGUUGCAUAGAAGGUGAGAUAGGAUCUACAUGAGGAUCACCCAUGUGUUAUCCCAAUUAGAAUCAAGGAUAUAUUGGCUUAU			19.1 nM	15.7 nM	
UUGGUUGGGAAAACGAUUUGCACAUGAGGAUCACCCAUGUCGAAGGAUAUGUGGCGCUGUUUGCGACAGAAGGUCGACCUCGCC			15.5 nM	14.9 nM	
UUGUUCAGCCUAGGAUAUGGGCAAACAUGAGGAUCACCCAUGUUGAGGCUACCACAAAGCCUGCACCAGAAGGAGGCCUAUACG			9.27 nM	5.71 nM	
UUUAGUAUCUUAGAUACCAGUUUUGGGUGCUGAACGUCUCACAUGAGGAUCACCCAUGUAAACCCUUGGCAGCUACAUACGUAAA					apparent Kd [7]: 45.5 nM; apparent Kd [8]: 136 nM
UUUAGUCAAUCGGCCGCCACUGACAUGAGGAUCACCCAUGUAGGUAAGGAUCAACCUCGAAAGUACAGGACCGGGAUUCGCCUCU					apparent Kd [5]: 53.3 nM; apparent Kd [6]: 84 nM
UUUAUAAUCGUAAGGAUAUCCGCGUUAGUCCACCCGGAGAAGGUACAUGAGGAUCACCCAUGUGAACUAUGGGU	24.4 nM	28.5 nM			
UUUAUUCUCUAUACAUGAGGAUCACCCAUGUCAAUGAUGUGCAGAAGGUGGUUCGGCUGUGACUCCAAGGAUAUGCAGAGAAUU			513 nM	115 nM	
